Results reported in ChEMBL document CHEMBL1123100, “Angiotensin converting enzyme inhibitors: 1,5-benzothiazepine derivatives” (J Med Chem, 1985).

Experiments:
[1] = biological target: T1, Angiotensin-converting enzyme (Rattus norvegicus, UniProt P47820); assay: Inhibition of Angiotensin I converting enzyme in rat
T1 sequence (P47820 whole entry): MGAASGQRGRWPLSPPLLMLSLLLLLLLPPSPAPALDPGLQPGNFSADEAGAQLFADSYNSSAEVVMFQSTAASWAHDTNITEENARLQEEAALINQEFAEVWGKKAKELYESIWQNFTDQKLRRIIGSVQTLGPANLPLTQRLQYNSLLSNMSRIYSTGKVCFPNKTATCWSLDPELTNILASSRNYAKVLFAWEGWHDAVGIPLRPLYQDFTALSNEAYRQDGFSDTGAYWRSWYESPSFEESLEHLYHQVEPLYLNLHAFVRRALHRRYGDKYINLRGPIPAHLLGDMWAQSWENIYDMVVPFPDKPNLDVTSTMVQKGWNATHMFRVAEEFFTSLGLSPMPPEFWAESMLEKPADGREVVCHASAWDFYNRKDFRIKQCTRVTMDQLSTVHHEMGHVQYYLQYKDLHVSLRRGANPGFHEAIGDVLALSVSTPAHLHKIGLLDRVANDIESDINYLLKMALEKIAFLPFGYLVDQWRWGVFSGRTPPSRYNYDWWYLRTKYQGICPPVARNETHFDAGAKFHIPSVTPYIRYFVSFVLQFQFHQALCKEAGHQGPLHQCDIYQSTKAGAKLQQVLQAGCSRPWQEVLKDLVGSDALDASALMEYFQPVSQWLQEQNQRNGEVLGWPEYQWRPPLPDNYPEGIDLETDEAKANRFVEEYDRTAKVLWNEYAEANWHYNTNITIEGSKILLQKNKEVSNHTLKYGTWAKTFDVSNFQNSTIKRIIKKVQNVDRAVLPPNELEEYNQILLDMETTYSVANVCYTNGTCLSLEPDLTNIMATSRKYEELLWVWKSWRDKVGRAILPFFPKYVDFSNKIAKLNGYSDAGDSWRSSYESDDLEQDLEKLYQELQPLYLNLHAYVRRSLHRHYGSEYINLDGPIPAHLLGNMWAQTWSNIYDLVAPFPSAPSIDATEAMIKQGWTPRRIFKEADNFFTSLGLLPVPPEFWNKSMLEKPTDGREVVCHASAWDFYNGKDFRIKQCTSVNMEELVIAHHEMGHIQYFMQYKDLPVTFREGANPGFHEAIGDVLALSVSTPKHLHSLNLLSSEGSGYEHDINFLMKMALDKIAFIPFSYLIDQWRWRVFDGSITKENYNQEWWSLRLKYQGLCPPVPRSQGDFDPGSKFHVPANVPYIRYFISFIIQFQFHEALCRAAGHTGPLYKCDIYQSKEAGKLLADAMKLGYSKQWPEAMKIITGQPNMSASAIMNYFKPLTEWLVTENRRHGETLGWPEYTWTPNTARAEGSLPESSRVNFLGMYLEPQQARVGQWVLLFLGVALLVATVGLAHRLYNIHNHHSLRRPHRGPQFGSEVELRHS

Rattus norvegicus [2] = assay: The maximal change in blood pressure recorded during the 4-day test period in spontaneously hypertensive rats (SHR) after oral administration; assay type: functional
Rattus norvegicus [3] = assay: Percent inhibition of angiotensin I (AI) pressor response after oral administration (dose of 1.0 mg/kg) to conscious normotensive rats; assay type: functional
In short: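 Angiotensin I pressor response measured in conscious normotensive rats, 1 h after oral dosing of test compound; value is percent inhibition of the pressor response.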

Rattus norvegicus [4] = assay: Percent inhibition of angiotensin I (AI) pressor response after intravenous administration (dose of 0.05 mg/kg)to conscious normotensive rats; assay type: functional
In short: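 Angiotensin I pressor response measured in conscious normotensive rats, 15 min after intravenous dosing of test compound; value is percent inhibition of the pressor response.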

Work on `O=C(O)CN1C(=O)[C@@H](N[C@@H](CCc2ccccc2)C(=O)O)CSc2ccccc21` yielded an IC50 [1] of 0.0029 µM.
`CCOC(=O)C(CCc1ccccc1)N[C@H]1CSc2ccccc2N(CC(=O)O)C1=O` (stereo partly specified) showed an IC50 [1] of 8 µM.
Work on `O=C(O)CN1C(=O)[C@@H](NC(CCc2ccccc2)C(=O)O)CS(=O)(=O)c2ccccc21` (stereo partly specified) yielded an IC50 [1] of 2.9 µM.
Work on `O=C(O)CN1C(=O)[C@@H](N[C@H](CCc2ccccc2)C(=O)O)CSc2ccccc21` yielded an IC50 [1] of 0.24 µM.
In the case of `CCOC(=O)CN1C(=O)[C@@H](NC(CCc2ccccc2)C(=O)OCC)CCc2ccccc21` (stereo partly specified), the “Max delta BP” value (Rattus norvegicus [2]) is reported as -76 mmHg, the inhibition in vivo at 1 mg/kg (Rattus norvegicus [3]) is reported as 88% and the inhibition in vivo at 0.05 mg/kg (Rattus norvegicus [4]) is reported as 77%. The IC50 [1] was 0.43 µM.
`CCOC(=O)C(CCc1ccccc1)NC1CSc2ccccc2N(CC(=O)O)C1=O` (stereo in doubt; 14a) showed an IC50 [1] of 0.86 µM.
`CCOC(=O)C(CCc1ccccc1)NC1CSc2ccccc2N(CC(=O)O)C1=O.Cl` (stereo in doubt; 14c) was tested, and the “Max delta BP” value (Rattus norvegicus [2]) was -35 mmHg, the inhibition in vivo at 1 mg/kg (Rattus norvegicus [3]) was 39% and the inhibition in vivo at 0.05 mg/kg (Rattus norvegicus [4]) was 75%. For the same molecule, the IC50 [1] was 2.2 µM.
In the case of `O=C(O)CN1C(=O)[C@@H](NC(CCc2ccccc2)C(=O)O)C[S+]([O-])c2ccccc21` (stereo partly specified), the IC50 [1] is reported as 0.0059 µM.
In the case of `O=C(O)CN1C(=O)[C@@H](NC(CCc2ccccc2)C(=O)O)CCc2ccccc21` (stereo partly specified), the IC50 [1] is reported as 0.0017 µM.
`O=C(O)CN1C(=O)[C@@H](NC(CCc2ccccc2)C(=O)O)CSc2ccccc21` (stereo partly specified) gave an IC50 [1] of 0.0098 µM.
